# Laboratory results taken from PMC10413833 (ACS Omega, 2023).
# What was measured:
# MRSA2 = assay: In vitro antibacterial activity; type: cell-based, Staphylococcus aureus
# MRSA3 = assay: In vitro antibacterial activity; type: cell-based; conditions: Staphylococcus aureus
# MRSA1 [1] = assay: In vitro antibacterial activity; type: cell-based; conditions: Staphylococcus aureus
# MRSA5 = assay: In vitro antibacterial activity; type: cell-based; conditions: Staphylococcus aureus
# MRSA4 = assay: In vitro antibacterial activity; type: cell-based; conditions: Staphylococcus aureus
# [2] = comparison value for vancomycin ref 18, 19; cited from earlier work
# MRSA1 [3] = assay: In vivo antibacterial activity, survival of MRSA1 infected mice; design: species or system BALB/c mice; conditions: for survival (%): final survival rate after 7 days
# How it was run: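 Female BALB/c mice (6–8 weeks, 18-22 g) were housed under SPF conditions. They were infected via the tail vein with 0.1 mL of a Columbia broth culture of clinical MRSA1 diluted to OD600 1.5. One hour later, test compound or vancomycin was given IV at 2.5, 10 or 40 mg/kg; an untreated model group was included. Deaths were recorded daily for 7 days to build survival curves. Tissues were examined by H&E histology.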
compound,measurement,setting,value
CN[C@H](CC(C)C)C(=O)N[C@H]1C(=O)N[C@@H](CC(N)=O)C(=O)N[C@H]2C(=O)N[C@H]3C(=O)N[C@H](C(=O)N[C@H](C(=O)O)c4cc(O)cc(O)c4-c4cc3ccc4O)[C@H](O)c3ccc(c(Cl)c3)Oc3cc2cc(c3O[C@@H]2O[C@H](CO)[C@@H](O)[C@H](O)[C@H]2O[C@H]2C[C@](C)(N)[C@H](O)[C@H](C)O2)Oc2ccc(cc2Cl)[C@H]1O [vancomycin],MIC,MRSA2; Staphylococcus aureus,> 512 µg/mL
same,MIC,MRSA2; clinical isolate MRSA2,>512 µg/mL
same,MIC,MRSA3,512 µg/mL
same,MIC,MRSA1 [1],256 µg/mL
same,MIC,MRSA5,256 µg/mL
same,MIC,MRSA4,256 µg/mL
same,half-life (T1/2),[2],4.3 ± 1.9 h
same,survival (%),MRSA1 [3]; 2.5 mg/kg (low-dose),0%
same,number of mice surviving,"MRSA1 [3]; 2.5 mg/kg via tail vein, day1, 6 mice",3
same,number of mice surviving,"MRSA1 [3]; 2.5 mg/kg via tail vein, day2, 6 mice",2
same,number of mice surviving,"MRSA1 [3]; 2.5 mg/kg via tail vein, day3, 6 mice",2
same,number of mice surviving,"MRSA1 [3]; 2.5 mg/kg via tail vein, day4, 6 mice",2
same,number of mice surviving,"MRSA1 [3]; 2.5 mg/kg via tail vein, day5, 6 mice",1
same,number of mice surviving,"MRSA1 [3]; 2.5 mg/kg via tail vein, day6, 6 mice",1
same,number of mice surviving,"MRSA1 [3]; 2.5 mg/kg via tail vein, day7, 6 mice",0
same,survival (%),MRSA1 [3]; 10 mg/kg (medium-dose),16.7%
same,number of mice surviving,"MRSA1 [3]; 10 mg/kg via tail vein, day1, 6 mice",6
same,number of mice surviving,"MRSA1 [3]; 10 mg/kg via tail vein, day2, 6 mice",5
same,number of mice surviving,"MRSA1 [3]; 10 mg/kg via tail vein, day3, 6 mice",2
same,number of mice surviving,"MRSA1 [3]; 10 mg/kg via tail vein, day4, 6 mice",2
same,number of mice surviving,"MRSA1 [3]; 10 mg/kg via tail vein, day5, 6 mice",2
same,number of mice surviving,"MRSA1 [3]; 10 mg/kg via tail vein, day6, 6 mice",1
same,number of mice surviving,"MRSA1 [3]; 10 mg/kg via tail vein, day7, 6 mice",1
same,survival (%),MRSA1 [3]; 40 mg/kg (high-dose),33.3%
same,number of mice surviving,"MRSA1 [3]; 40 mg/kg via tail vein, day1, 6 mice",5
same,number of mice surviving,"MRSA1 [3]; 40 mg/kg via tail vein, day2, 6 mice",5
same,number of mice surviving,"MRSA1 [3]; 40 mg/kg via tail vein, day3, 6 mice",5
same,number of mice surviving,"MRSA1 [3]; 40 mg/kg via tail vein, day4, 6 mice",4
same,number of mice surviving,"MRSA1 [3]; 40 mg/kg via tail vein, day5, 6 mice",2
same,number of mice surviving,"MRSA1 [3]; 40 mg/kg via tail vein, day6, 6 mice",2
same,number of mice surviving,"MRSA1 [3]; 40 mg/kg via tail vein, day7, 6 mice",2
same,ED50,MRSA1 [3]; Mus musculus,59.7 mg/kg
same,"kidney infection, H&E staining",MRSA1 [3]; high-dose (40 mg/kg),severe kidney infection
same,"kidney infection, H&E staining",MRSA1 [3]; low-dose (2.5 mg/kg),severe kidney infection
same,"kidney infection, H&E staining",MRSA1 [3]; medium-dose (10 mg/kg),severe kidney infection
